The source made the active and inactive calls. No cut-off for these calls is given here.

In one experiment the test system is KG-1. The experiment is described as follows: Cytotoxicity against human KG1 cells after 24 hrs by plate reader analysis. Format: functional, cell-based. Particulars: KG-1, 24 h. An outline of the steps: (§1)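 Cells in RPMI 1640 with 10% FBS at 37 °C and 5% CO2 were seeded at 100,000 cells/ml. They were treated for 24 h at 8 concentrations (50–6400 nM), each in triplicate, with DMSO as negative control. Viable cells were measured by ATP-lite luminescence, and EC50 was taken from dose–response curves.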

Experiment [1] concerns the target T1, Receptor-type tyrosine-protein kinase FLT3 (Mus musculus) (UniProt Q00342).
T1 sequence (whole entry): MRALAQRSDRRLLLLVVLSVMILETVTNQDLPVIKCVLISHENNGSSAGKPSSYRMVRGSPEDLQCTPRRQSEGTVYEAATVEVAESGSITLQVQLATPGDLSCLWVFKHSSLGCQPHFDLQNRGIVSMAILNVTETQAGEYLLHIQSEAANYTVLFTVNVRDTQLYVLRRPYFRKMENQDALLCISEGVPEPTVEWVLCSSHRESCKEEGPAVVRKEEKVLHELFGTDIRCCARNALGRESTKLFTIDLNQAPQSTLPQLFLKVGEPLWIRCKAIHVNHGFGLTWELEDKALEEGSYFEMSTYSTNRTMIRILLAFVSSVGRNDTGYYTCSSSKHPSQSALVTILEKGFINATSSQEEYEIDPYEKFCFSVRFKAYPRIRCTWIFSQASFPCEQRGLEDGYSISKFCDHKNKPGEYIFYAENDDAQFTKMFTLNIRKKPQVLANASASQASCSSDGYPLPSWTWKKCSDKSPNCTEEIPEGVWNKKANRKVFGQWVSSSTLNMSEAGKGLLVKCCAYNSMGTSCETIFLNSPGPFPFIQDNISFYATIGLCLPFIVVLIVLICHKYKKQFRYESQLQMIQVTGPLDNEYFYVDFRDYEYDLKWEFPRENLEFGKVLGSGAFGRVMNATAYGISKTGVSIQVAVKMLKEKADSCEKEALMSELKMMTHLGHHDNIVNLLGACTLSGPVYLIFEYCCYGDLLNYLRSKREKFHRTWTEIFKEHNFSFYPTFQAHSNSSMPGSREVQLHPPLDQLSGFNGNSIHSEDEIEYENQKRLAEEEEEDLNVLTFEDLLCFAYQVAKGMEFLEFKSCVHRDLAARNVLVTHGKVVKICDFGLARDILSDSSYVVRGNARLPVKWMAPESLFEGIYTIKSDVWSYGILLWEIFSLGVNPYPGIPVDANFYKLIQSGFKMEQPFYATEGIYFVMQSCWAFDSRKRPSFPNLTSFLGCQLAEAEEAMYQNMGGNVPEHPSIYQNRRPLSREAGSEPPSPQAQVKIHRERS
The experiment is described as follows: Inhibition of FLT3 phosphorylation in mouse Ba/F3 cells transfected with FLT3-ITD at 50 nM after 90 mins by Western blot analysis. In kind it is cell-based. The conditions noted are these: BaF3. An outline of the steps: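 Ba/F3-FLT3-ITD cells were treated for 90 min with increasing doses. They were lysed in buffer with 1 mM NaVO4 and protease inhibitors, then reduced and run on Bis-Tris 4–12% gels for Western blot. Phospho-FLT3 and phospho-STAT5 were detected, with total FLT3 and STAT5 as loading controls.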
(In western blotting, separated proteins are transferred to a membrane and probed.)

The next experiment deals with EOL1. As to the kind of experiment: Cytotoxicity against human EOL-1 cells after 24 hrs by plate reader analysis. In kind it is functional, cell-based. Particulars: EOL1, 24 h. An outline of the steps:
as §1

In experiment [2] the target is Platelet-derived growth factor receptor alpha (Homo sapiens) (UniProt P16234). As to the kind of experiment: Inhibition of PDGFRalpha phosphorylation in human EOL-1 cells after 90 mins by Western blot analysis. Format: cell-based. The conditions noted are these: EOL1. In outline: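 EOL-1 cells (FIP1L1-PDGFRA, RPMI/10% FBS) treated 90 min with increasing compound doses. Lysed in lysis buffer with 1 mM NaVO4 and protease inhibitors, reduced, and run on Bis-Tris 4–12% gels. Western blot for phospho-PDGFRα and phospho-STAT5, with total PDGFRα and STAT5 as loading controls.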

For experiment [3], the target named is Ephrin type-A receptor 5 (Homo sapiens) (UniProt P54756). The experiment is described as follows: Inhibition of EPHA5 (unknown origin) transfected in mouse Ba/F3 cells up to 1 uM. In kind it is cell-based. The conditions noted are these: BaF3.
In experiment [4] the target is Proto-oncogene tyrosine-protein kinase Src (Homo sapiens) (UniProt P12931). As to the kind of experiment: Inhibition of SRC (unknown origin) transfected in mouse Ba/F3 cells up to 1 uM. The conditions noted are these: BaF3. Format: cell-based. An outline of the steps: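 Ba/F3 cells transformed by ROS1 or SRC, dependent on that kinase. Parental Ba/F3 grown with mouse IL-3 served as control. Seeded at 100,000 cells/ml. Eight concentrations (50–6400 nM) run in triplicate with DMSO negative control for 24 h. Viable cells quantified by ATP-lite luminescence, mean ± SEM.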

Experiment [5] addresses T2, Ephrin type-A receptor 8 (Homo sapiens) (UniProt P29322).
T2 sequence (whole entry): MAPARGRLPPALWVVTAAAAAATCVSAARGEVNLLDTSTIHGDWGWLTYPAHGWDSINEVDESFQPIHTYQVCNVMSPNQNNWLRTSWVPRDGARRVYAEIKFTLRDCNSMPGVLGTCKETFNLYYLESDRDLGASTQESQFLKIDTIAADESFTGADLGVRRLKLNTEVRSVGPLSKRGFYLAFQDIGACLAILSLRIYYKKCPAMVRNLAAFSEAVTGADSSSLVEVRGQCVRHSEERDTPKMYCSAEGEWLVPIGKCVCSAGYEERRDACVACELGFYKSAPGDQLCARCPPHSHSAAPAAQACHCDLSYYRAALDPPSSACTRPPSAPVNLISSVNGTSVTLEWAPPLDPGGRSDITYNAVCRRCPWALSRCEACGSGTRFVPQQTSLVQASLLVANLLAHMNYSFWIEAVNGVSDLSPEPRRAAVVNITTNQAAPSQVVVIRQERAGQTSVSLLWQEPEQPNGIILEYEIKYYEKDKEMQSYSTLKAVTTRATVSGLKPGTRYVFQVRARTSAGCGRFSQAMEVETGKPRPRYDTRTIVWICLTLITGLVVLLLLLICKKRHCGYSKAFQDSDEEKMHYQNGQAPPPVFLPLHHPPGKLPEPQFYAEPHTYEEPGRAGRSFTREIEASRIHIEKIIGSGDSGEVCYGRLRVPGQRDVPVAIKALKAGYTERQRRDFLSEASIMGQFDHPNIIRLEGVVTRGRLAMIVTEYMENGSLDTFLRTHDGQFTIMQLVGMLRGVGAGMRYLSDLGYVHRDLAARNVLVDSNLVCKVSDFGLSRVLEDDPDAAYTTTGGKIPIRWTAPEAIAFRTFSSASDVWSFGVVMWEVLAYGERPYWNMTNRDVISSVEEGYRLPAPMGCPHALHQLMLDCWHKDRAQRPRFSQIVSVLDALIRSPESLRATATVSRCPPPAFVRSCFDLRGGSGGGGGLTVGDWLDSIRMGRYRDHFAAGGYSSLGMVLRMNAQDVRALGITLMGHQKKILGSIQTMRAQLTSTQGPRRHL
The experiment is described as follows: Inhibition of EPHA8 (unknown origin) transfected in mouse Ba/F3 cells up to 1 uM. In kind it is cell-based. The conditions noted are these: BaF3.

Ephrin type-A receptor 5 (Homo sapiens), sequence (P54756 whole entry): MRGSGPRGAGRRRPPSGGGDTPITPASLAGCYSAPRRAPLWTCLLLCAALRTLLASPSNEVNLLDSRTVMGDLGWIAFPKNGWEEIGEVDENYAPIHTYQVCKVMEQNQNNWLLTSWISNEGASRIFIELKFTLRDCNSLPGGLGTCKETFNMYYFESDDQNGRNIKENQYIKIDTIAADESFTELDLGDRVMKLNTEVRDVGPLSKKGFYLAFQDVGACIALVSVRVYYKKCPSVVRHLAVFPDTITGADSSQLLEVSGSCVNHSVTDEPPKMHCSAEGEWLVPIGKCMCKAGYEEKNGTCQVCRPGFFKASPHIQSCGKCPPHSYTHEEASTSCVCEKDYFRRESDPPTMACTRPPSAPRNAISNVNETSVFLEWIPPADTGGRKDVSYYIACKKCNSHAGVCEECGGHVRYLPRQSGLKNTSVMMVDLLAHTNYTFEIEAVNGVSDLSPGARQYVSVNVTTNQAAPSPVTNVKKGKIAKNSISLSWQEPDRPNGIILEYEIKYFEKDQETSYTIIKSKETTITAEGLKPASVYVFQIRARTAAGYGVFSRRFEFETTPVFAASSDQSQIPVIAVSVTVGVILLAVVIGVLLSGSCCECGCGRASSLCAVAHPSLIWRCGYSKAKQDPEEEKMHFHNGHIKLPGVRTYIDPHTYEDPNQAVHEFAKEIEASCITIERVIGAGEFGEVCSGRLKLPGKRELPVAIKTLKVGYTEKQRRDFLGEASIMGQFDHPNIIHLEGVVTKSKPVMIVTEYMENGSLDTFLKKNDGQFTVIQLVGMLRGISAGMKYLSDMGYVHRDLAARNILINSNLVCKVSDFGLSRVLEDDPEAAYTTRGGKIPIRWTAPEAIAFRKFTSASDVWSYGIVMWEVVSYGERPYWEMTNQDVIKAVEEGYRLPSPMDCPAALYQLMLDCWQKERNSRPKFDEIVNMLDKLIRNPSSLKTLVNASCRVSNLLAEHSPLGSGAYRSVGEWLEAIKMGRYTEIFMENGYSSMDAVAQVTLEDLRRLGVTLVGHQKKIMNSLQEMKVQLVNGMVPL
Proto-oncogene tyrosine-protein kinase Src (Homo sapiens), sequence (P12931 2-536 limits assumed): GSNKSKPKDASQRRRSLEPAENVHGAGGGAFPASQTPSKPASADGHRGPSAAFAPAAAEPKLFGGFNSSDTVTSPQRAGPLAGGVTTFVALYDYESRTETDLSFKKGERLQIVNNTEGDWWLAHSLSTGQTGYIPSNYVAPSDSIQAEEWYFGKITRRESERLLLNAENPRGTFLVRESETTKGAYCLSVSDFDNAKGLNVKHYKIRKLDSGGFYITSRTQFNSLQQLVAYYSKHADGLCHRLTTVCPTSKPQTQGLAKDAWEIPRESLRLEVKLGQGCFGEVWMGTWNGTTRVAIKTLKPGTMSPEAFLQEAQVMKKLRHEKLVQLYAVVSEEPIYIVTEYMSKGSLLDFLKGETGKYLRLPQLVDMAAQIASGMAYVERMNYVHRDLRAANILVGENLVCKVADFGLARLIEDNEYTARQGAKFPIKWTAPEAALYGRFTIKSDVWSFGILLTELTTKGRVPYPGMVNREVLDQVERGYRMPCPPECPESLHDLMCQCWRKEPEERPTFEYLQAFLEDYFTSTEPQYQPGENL
Platelet-derived growth factor receptor alpha (Homo sapiens), sequence (P16234 whole entry): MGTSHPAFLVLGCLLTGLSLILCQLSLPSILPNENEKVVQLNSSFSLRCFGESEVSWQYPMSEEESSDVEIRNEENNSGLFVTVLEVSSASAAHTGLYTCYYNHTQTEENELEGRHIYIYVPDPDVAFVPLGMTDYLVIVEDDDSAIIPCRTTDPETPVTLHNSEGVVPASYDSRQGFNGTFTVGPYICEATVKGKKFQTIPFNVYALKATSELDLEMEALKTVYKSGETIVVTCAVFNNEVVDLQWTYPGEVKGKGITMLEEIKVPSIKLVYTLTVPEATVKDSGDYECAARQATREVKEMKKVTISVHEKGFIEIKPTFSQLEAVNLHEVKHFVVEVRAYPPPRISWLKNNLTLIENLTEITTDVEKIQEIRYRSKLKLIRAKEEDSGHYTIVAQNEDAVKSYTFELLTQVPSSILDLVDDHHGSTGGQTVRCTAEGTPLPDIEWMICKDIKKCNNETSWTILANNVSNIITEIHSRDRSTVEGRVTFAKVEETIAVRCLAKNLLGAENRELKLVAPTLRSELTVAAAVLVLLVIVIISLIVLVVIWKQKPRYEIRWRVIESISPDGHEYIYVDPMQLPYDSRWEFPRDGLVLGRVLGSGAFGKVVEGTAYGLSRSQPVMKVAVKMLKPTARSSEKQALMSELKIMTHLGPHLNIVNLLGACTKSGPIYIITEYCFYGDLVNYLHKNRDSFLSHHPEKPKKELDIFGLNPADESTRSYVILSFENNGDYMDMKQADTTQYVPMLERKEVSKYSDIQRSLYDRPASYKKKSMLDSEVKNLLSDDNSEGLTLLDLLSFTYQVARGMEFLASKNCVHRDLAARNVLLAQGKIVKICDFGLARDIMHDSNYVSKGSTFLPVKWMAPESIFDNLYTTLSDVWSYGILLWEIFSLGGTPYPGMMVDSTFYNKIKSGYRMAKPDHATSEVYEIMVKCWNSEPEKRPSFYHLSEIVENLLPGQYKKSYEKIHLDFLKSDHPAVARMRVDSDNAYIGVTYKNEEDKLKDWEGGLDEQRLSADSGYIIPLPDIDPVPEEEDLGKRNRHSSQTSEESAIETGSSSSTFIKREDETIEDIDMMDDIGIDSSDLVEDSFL

A word on the EC50: it is the midpoint of the concentration-response curve. Low values mean an effect from little substance, high ones a need for much substance. As for `COc1ccc(C(=O)Nc2cc(-c3ccccc3)[nH]n2)cc1`, the 50% effective concentration (EC50) is 15 µM in the experiment with KG-1 and 0.07 µM in the experiment with EOL1. Also, the inhibition result in experiment [1] is “Active”.

Take `Cc1ccc(-c2cc(NC(=O)c3ccc(F)cc3)[nH]n2)cc1`: the inhibition result in experiment [2] was “inactive”.

As for `Fc1ccc(-c2n[nH]cc2-c2ccncc2)cc1Cl`, the inhibition entry in experiment [3], in experiment [4] and in experiment [5] was “inactive” each time.

Source of the values: ChEMBL document CHEMBL2390926, “Identification of novel FLT3 kinase inhibitors” (Eur J Med Chem, 2013).
